# B2AR ag – agonists of human beta-2 adrenergic receptor inducing internalization; response, % (test concentration not listed); 340,000 compounds, 0.43% hits; AID 504454; Am2.2-beta2AR cells, FAP receptor internalization, flow cytometry; P07550;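 active = response above a set limit, near 3 SD of response in nonfluorescent compounds, cut at about 42% in these data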
# Dynein transport – dynein cargo transport inhibition; 220,000 compounds, 0.47% hits; 3617.4 mouse cells, GR-EGFP nuclear translocation imaging; test concentration mostly 20 µM; stimulated with dexamethasone, 1 µM; stronger effect = lower value; z-score, hits read low;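 active = plate z-score of nuclear minus cytoplasmic receptor signal below a set negative limit, without overly bright fluorescence or cell loss, cut at about -3.5 in these data, passing the limit was not always enough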;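 also: z-score of nuclear minus cytoplasmic ring GR-EGFP intensity difference per well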
#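 Buffer or medium: tet-free, stripped-serum medium; Also added: dexamethasone, 1.0 µM final; Technique: high-content fluorescence imaging after fixation; Times: 48 h induction, 1 h compound, 30 min dex at 37 °C; Read-out: per-cell GR-EGFP intensity, nucleus versus surrounding cytoplasmic ring, well-averaged.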
# CHOP UPR activ – activators of apoptotic arm of unfolded protein response (CHOP); CHO-CHOP luciferase reporter, UPR activation, luminescence; percent of tunicamycin response over DMSO baseline; activation, % at 10 µM; 330,000 compounds, 0.34% hits;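 active = at 10 µM dose, activation of 40% or more, normalized to positive control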;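 also: 100% = tunicamycin at 10 µg/mL and 0% = DMSO alone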
#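 Dosing – one dose, 10 µM in 0.5% DMSO · System – CHO-CHOP cells, stable luciferase reporter of PERK-eIF2a-CHOP signalling · Input – 500 cells/well · Control set – tunicamycin 10 µg/mL final as positive, DMSO-only wells as negative · Timing – 6 h compound treatment, 37 °C · Measure – % activation vs tunicamycin · Technique – luminescence read with Steady-Glo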
# XBP1 UPR activ – adaptive UPR (XBP1) activation; CHO-XBP1 luciferase reporter, IRE1-XBP1 UPR activation, luminescence; percent of tunicamycin response, DMSO as zero; activation, % at 20 µM; 330,000 compounds, 0.33% hits;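 active = versus positive control, 20 µM dose yields 30% or more activation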;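 also: 100% = tunicamycin at 10 µg/mL and 0% = DMSO only wells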
#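 Signal: luciferase luminescence; Assay system: CHO-XBP1 luciferase reporter cells; Amount: one thousand reporter cells per well; Dosing: 20 µM single concentration, DMSO 1%; Benchmarks: high control tunicamycin 10 µg/mL final, low control DMSO vehicle only; Schedule: 6 h compound exposure at 37 °C, 5% CO2; Evaluation: percent activation relative to tunicamycin reference.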
# MDM2 E3 inh – inhibitors of human Mdm2 E3 ubiquitin ligase. Q00987. cell-based MDM2 ubiquitination luciferase reporter, 2 h; 0 = plate control, 100 = twice control, blank-subtracted. signal enhancement, % at 5 µM. 210,000 compounds, 0.11% hits. AID 1230;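 active = signal enhancement of 30% or more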;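 also: luminescence tracks abundance of the self-degrading MDM2-luciferase fusion protein; higher signal means inhibition of MDM2 E3 ligase activity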
#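 Buffer or medium: Cells held in DMEM | Assay system: Stable mammalian line carrying autodegrading MDM2–luciferase fusion reporter | Quantity: 2000 cells/well | Times: 4 h settle plus 2 h compound, 37 °C | Doses: One concentration, 5 µM, with 0.2% DMSO | Technique: Luminescence with SteadyLite reagent, 15 min at room temperature | Benchmarks: Plate controls and plate blanks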
# Mdm2 MdmX PPI – inhibitors of human Mdm2/MdmX interaction | O15151+Q00987 | SaOS-2 split-luciferase Mdm2/MdmX complementation, luminescence | 330,000 compounds, 3% hits | inhibition, % at 8 µM;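 active = inhibition of at least 50% at 8 µM in the primary screen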
# Target sequence (O15151 whole entry, looked up): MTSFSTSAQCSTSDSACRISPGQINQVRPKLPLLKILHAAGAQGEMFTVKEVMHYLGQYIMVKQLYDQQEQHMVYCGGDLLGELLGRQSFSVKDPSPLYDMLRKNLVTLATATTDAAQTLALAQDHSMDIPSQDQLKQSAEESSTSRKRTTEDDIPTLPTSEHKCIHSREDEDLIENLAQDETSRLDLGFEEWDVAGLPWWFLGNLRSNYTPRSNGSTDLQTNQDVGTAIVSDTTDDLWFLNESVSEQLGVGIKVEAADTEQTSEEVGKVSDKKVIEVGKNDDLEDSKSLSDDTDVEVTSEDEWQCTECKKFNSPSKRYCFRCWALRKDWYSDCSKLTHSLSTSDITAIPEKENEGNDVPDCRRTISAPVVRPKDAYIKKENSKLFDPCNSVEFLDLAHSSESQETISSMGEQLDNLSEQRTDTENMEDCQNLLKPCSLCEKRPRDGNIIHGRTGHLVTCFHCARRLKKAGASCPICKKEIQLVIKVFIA
# Target sequence (Q00987 whole entry, looked up): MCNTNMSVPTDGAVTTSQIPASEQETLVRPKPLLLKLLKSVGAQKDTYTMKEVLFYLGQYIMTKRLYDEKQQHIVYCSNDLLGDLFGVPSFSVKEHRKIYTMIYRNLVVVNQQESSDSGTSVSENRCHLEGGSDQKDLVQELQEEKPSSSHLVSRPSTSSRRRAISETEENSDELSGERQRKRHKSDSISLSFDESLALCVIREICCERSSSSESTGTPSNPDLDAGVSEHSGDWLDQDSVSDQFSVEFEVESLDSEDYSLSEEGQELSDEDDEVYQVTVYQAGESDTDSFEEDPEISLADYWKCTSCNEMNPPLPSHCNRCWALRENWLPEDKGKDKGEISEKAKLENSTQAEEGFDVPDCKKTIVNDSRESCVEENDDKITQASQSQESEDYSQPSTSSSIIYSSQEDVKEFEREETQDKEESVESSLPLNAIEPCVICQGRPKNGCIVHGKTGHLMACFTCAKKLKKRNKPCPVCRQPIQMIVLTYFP
# Mdm2 MdmX conf – human Mdm2/MdmX binding inhibition, confirmed; shares compounds with Mdm2 MdmX PPI; luminescent assay; inhibition, % at 8 µM; 10,000 compounds, 55% hits; AID 489028; in the data active = inhibition above about 40%
# Full FLuc ctr – full-length luciferase inhibition in Mdm2/MdmX counter-screen; 6,200 compounds, 77% hits; inhibition, % at 8 µM; SaOS-2 full-length luciferase counterscreen, luminescence; shares compounds with Mdm2 MdmX PPI;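 active = mean inhibition at 8 µM reaching about 37%, which flags the compound as non-specific, limit read from the data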;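 also: p53-null SaOS-2 cells with luciferase driven by a doxycycline-inducible promoter; compound on cells about two nights before reading with doxycycline added after day one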
# The depositor's hits bear a star; . = no result given. Rows were chosen to be rich in hits. Some 3.7% of all compounds tested hit in one or more screens of this group.
SMILES,B2AR ag,Dynein transport,CHOP UPR activ,XBP1 UPR activ,MDM2 E3 inh,Mdm2 MdmX PPI,Mdm2 MdmX conf,Full FLuc ctr
CN(Cc1ccco1)Cc1ccc(O)c2ncccc12,16,.,0,1,.,18,.,.
CCn1c(=O)c(C(=O)CN(C)CC(=O)Nc2cccc(F)c2)c(N)n(Cc2ccccc2)c1=O,1,.,0,0,.,43,.,.
Cc1ccc2occ(/C=N/NC(=O)c3ccccc3O)c(=O)c2c1,7,.,1,-2,.,81*,66*,46*
COc1ccc(CNCCC2(Cc3ccccc3)CC(C)N(C)CC2C)cc1OC (stereo unspecified),6,0.7,0,0,3,61*,29,.
COc1ccc(Cl)cc1C(=O)NCC(=O)OCc1ccccc1,5,.,-3,-2,.,9,.,.
COc1ccc(NC(=O)CNC(=O)c2sc3ccccc3c2Cl)c(OC)c1,-4,.,2,10,.,77*,8,.
CCCCOc1ccc(C(=O)N/N=C/c2ccc(OCCN3CCCCC3)c(OC)c2)cc1,43*,1,3,-1,-27,81*,22,.
CC(C)c1ccc(C(C)NC(=S)NC2CCCCC2)cc1 (stereo unspecified),-3,.,1,-3,.,8,.,.
CCC(C)[C@H]1CN=C(N)N1CCc1cc(C(F)(F)F)cc(C(F)(F)F)c1 (stereo partly specified),-5,-0.43,-2,-1,-14,60*,29,.
CN(C)C(=O)CNC(=O)CN1C(=O)NC2(CCCc3sccc32)C1=O (stereo unspecified),-2,.,-1,-3,.,9,.,.
O=C1CCCN1c1ccc(S(=O)(=O)Nc2ccc3c(c2)OCCO3)cc1,-8,2.6,0,0,-12,68*,69*,61*
C[C@H]1O[C@@H](O[C@H]2[C@@H](O)C[C@H](O[C@H]3[C@@H](O)C[C@H](O[C@H]4CC[C@@]5(C)[C@H](CC[C@@H]6[C@@H]5C[C@@H](O)[C@]5(C)[C@@H](C7=CC(=O)OC7)CC[C@]65O)C4)O[C@@H]3C)O[C@@H]2C)C[C@H](O)[C@@H]1O,1,-0.36,-2,-9,.,82*,75*,15
Cc1cc2c(cc1S(=O)(=O)N1CCN(c3ccc(Cl)cc3)CC1)OCCN2C,5,.,-2,-2,.,85*,4,.
COc1cc(-c2cc(C(=O)N(C)Cc3ccccc3)c3ccccc3n2)cc(OC)c1OC,18,.,4,1,.,62*,46*,76*
CCC/C=C1/CCCOC(C(=O)NCc2ccccc2)(C(F)(F)F)C1 (stereo unspecified),3,.,-2,2,.,14,.,.
Cc1ccc(NC(=O)CSc2nc3ccccc3c(=O)n2CCCN2CCCCC2)cc1C,19,-1.5,1,-2,7,75*,40*,62*
CCCn1nc(C(=O)Nc2cccc(S(=O)(=O)N(C)c3ccccc3)c2)c2ccccc2c1=O,11,.,4,-4,.,53*,13,.
Cc1ccc2nc(SCC(=O)N/N=C/c3ccco3)cc(C)c2c1,-7,-0.37,-1,-3,-23,17,.,.
O=C(N/N=C/c1cn(-c2ccccc2)nc1-c1ccccc1)c1ccco1,5,.,6,7,-6,6,.,.
CC(C)(C)c1ccc(C(=O)NC(=S)N2CCOCC2)cc1,13,.,1,-4,.,-71,.,.
CCC(C)CCN1CCN=C1Nc1ccccc1 (stereo unspecified),0,.,0,-1,.,-4,.,.
COc1ccc(S(=O)(=O)N2CCOCC2)cc1NC(=O)COc1ccc(C)cc1,4,.,0,-4,.,24,.,.
CN1CCN(c2ccccc2NC(=O)c2ccc(-c3ccc(Cl)cc3Cl)o2)CC1,-15,0.075,2,2,-21,56*,52*,86*
FC(F)(F)c1ccccc1NC(=S)N/N=C1\CC2CC=CC12 (stereo unspecified),-4,-0.14,.,.,-19,.,.,.
N#Cc1ncc(-c2ccc3c(c2)OCCOCCOCCOCCO3)nc1C#N,-1,-2,2,-6,-10,35,.,.
SMILES,B2AR ag,Dynein transport,CHOP UPR activ,XBP1 UPR activ,MDM2 E3 inh,Mdm2 MdmX PPI,Mdm2 MdmX conf,Full FLuc ctr
CS(=O)(=O)c1nc(-c2ccco2)cc(C(F)(F)F)n1,.,-2.6,-10,-5,-14,100*,100*,2
CCN(CC)Cc1c(O)ccc2c([N+](=O)[O-])c(C)n(-c3ccc(OC)cc3)c12,-3,0.3,-5,-3,-16,71*,82*,51*
O=C(NC(=S)NNC(=O)c1cnccn1)c1ccc(Cl)cc1,4,1.3,-3,-2,-1,69*,40,48*
Cc1nc(SCC(=O)Nc2nccs2)c(C#N)c(C)c1C,-3,.,-3,-6,.,68*,51*,110*
CCCN1CCC(=O)N([C@H](CN=[N+]=[N-])CC(C)C)CC1,-4,.,0,-1,.,-9,.,.
CC(=O)Nc1ccc(Nc2ccc3c4c(cc(=O)n3C)-c3ccccc3C(=O)c24)cc1,-8,-0.69,2,-1,-9,59*,30,.
C[C@H]1CN([C@@H](C)CO)C(=O)c2cccc(NC(=O)Nc3ccc(C(F)(F)F)cc3)c2O[C@@H]1CN(C)Cc1ccc(Cl)c(Cl)c1,11,.,17,13,.,72*,49*,75*
CCN(c1ccc2c(c1)OCO2)S(=O)(=O)c1cc2c(cc1Br)CCN2C(=O)C1CC1,24,.,.,.,.,.,.,.
CC(NC(=O)C1CCN(S(=O)(=O)c2cc([N+](=O)[O-])ccc2Cl)CC1)c1ccccc1 (stereo unspecified),0,0.19,-2,0,1,12,.,.
COc1ccc(C2C(C#N)=C(N)Oc3c2ccc2cccnc32)cc1OC (stereo unspecified),-17,-0.33,-1,4,-10,81*,78*,60*
CC(NC(=S)Nc1ccc(OC(F)F)c(Cl)c1)C(C)(C)C (stereo unspecified),16,-1.5,1,0,8,58*,16,.
O=C(Oc1c(-c2ccccc2)c(=O)n2c3c(cccc13)CC2)c1cccc([N+](=O)[O-])c1,-18,-0.74,1,1,-10,70*,75*,39*
